Screening data: PubChem, several laboratories
In the library only some 2.2% were active in any assay of this set; here they are far more common.
SF1 activator = activators of human SF-1, primary screen, cell-based, CHO-K1, Gal4-SF-1 LBD, luciferase luminescence; Steroidogenic factor 1 (Homo sapiens), Q13285; CHO-K1 Gal4-SF-1 LBD luciferase reporter; % increase over DMSO SF-1-specific signal; activation, % at 10 µM; actives 1.9% (n = 65,000); AID 522, 2006;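 active = activation above the mean activation of all tested compounds plus 3 SD, cut at about 50% in these data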
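material = CHO-K1 cells with Gal4–hSF-1 LBD chimera plus Gal4-driven luciferase | compound = 10 µM single point, 1% DMSO | incubation = 20 h compound exposure at 37 °C after 1 h cell settling | measured by = SteadyLite luciferase luminescence | evaluation = percent activation relative to DMSO median and mock-transfected background | control set = DMSO negative control and −SF1 background wells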
Candida biofilm = clotrimazole potentiators killing Candida biofilms, primary screen, with clotrimazole, Alamar Blue | C. albicans biofilm + clotrimazole | inhibition, % at 6 µM | actives 0.14% (n = 85,000);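 active = inhibition above 20%; inactive = inhibition below 20%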;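 also: preformed 24 hr biofilms exposed to compound for 48 hr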
CD11b adhes inh = inhibitors of CD11b/CD18 adhesion to fibrinogen, primary screen, K562 cells, luminescence | AID 1497, 2009 | ATPlite luminescence; Mn2+ added to activate the integrin | Integrin beta-2 (Homo sapiens) + Integrin alpha-M (Homo sapiens), P05107+P11215 | actives 0.54% (n = 93,000) | inhibition, % at 10 µM;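 active = primary inhibition of 50% or more at 10 µM, then 40% or more on retest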
Target sequence (P05107 whole entry, looked up, other chains not shown): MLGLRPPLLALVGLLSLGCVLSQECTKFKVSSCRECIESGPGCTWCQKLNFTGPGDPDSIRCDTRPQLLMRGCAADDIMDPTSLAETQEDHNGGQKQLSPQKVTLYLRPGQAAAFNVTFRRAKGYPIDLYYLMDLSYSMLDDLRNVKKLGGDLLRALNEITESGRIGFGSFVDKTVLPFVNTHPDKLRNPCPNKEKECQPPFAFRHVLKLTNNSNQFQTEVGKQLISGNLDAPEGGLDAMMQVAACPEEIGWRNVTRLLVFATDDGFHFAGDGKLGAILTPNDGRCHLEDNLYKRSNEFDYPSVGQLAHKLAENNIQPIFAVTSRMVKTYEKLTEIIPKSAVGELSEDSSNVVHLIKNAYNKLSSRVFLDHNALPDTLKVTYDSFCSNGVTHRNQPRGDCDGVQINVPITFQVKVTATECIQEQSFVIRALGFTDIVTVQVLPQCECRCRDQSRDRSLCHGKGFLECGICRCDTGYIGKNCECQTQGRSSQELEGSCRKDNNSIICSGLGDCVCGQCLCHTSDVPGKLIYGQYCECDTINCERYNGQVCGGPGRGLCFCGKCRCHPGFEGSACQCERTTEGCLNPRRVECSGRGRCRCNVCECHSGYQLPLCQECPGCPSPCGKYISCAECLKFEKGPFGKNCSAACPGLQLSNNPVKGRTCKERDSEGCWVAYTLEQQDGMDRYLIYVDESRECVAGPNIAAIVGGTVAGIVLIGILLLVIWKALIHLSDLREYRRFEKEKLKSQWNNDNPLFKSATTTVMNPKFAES
Mac1 fbg enh = enhancers of CD11b/CD18 adhesion to fibrinogen, primary screen, K562 cells, luminescence; ATPlite luminescence; activation, % at 10 µM; actives 0.07% (n = 93,000); Integrin beta-2 (Homo sapiens) + Integrin alpha-M (Homo sapiens), P05107+P11215; AID 1499, 2009;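 active = 10 µM primary screen giving 50% or more activity, confirmed by 40% or more on retest at that dose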
RORa activator = activators of orphan receptor RORA, primary screen, cell-based, luminescence; Nuclear receptor ROR-alpha (Homo sapiens), P35398; CHO-K1 Gal4-RORA LBD luciferase reporter; percent increase over mock-subtracted basal signal; activation, % at 10 µM; actives 1.5% (n = 65,000); AID 560, 2006;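 active = activation above the mean of all tested compounds plus 3 SD, cut at about 49% in these data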
MT1-MMP txn act = MT1-MMP promoter reporter activation – cell-based, luciferase luminescence, primary screen; actives 0.16% (n = 86,000); HT1080 MT1-MMP promoter luciferase reporter, overnight; stronger effect = higher value; activation factor at 10 µM;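 active = activation factor of at least 2 for MT1-MMP transcription at 10 µM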
A number is an active result.

Cc1cccc(-n2ncc3c(NC4CCCCC4)ncnc32)c1 was read as SF1 activator inactive, Candida biofilm inactive, RORa activator inactive and MT1-MMP txn act inactive.
For CCc1ccc2nc(NC(=O)c3cc(C)on3)sc2c1 the results were SF1 activator 117.3, Candida biofilm inactive, RORa activator 69.3 and MT1-MMP txn act inactive.
O=C(CCCN1CCOCC1)c1ccc2c(c1)OCCO2 was read as SF1 activator 56, Candida biofilm inactive, CD11b adhes inh inactive, Mac1 fbg enh inactive, RORa activator inactive and MT1-MMP txn act inactive.
Screening O=C(Nc1ccncc1)c1cncc(Br)c1 returned SF1 activator inactive, Candida biofilm inactive, CD11b adhes inh inactive, Mac1 fbg enh inactive, RORa activator inactive and MT1-MMP txn act inactive.
For CCCCNC(=O)c1cc(-c2ccc(F)cc2)on1 the results were SF1 activator inactive, Candida biofilm inactive, RORa activator 72 and MT1-MMP txn act inactive.
`COc1ccc(NC(=O)Nc2ccc(OC)cc2)cc1` gave Candida biofilm inactive, CD11b adhes inh inactive, Mac1 fbg enh inactive and MT1-MMP txn act inactive.
For CCOCC(=O)Nc1nnc(C2CCCCC2)s1 the results were SF1 activator inactive, Candida biofilm inactive, RORa activator 50 and MT1-MMP txn act inactive.
COc1ccccc1Nc1ccc(S(=O)(=O)N2CCCCC2)cc1[N+](=O)[O-] was read as CD11b adhes inh inactive and Mac1 fbg enh inactive.
Oc1c(Cl)cc(Cl)cc1CNc1ccc(Br)cn1 was read as SF1 activator inactive, Candida biofilm inactive, CD11b adhes inh inactive, Mac1 fbg enh inactive, RORa activator inactive and MT1-MMP txn act inactive.
O=[N+]([O-])c1ccc(CSc2nc3ccccc3o2)cc1 was read as CD11b adhes inh inactive and Mac1 fbg enh inactive.
`CCC/C=C(\CCC)C(NC(=O)c1ccc(C(F)(F)F)cc1)c1ccc(C(F)(F)F)cc1` (stereo not given) gave MT1-MMP txn act inactive.
Screening CCCC/C=C/C(NC(=O)OCc1ccccc1Cl)c1ccccc1 (stereo not given) returned MT1-MMP txn act inactive.
COc1ccc2c(c1)S/C(=C\C(=O)c1ccncc1)N2C was read as SF1 activator inactive, Candida biofilm inactive, CD11b adhes inh inactive, Mac1 fbg enh inactive, RORa activator 58 and MT1-MMP txn act inactive.
Screening CCc1nnc2n1N=C(c1ccc(-c3ccc(Cl)cc3Cl)o1)CS2 returned SF1 activator inactive, Candida biofilm inactive, RORa activator inactive and MT1-MMP txn act inactive.
`CCc1nnc2c3cnn(-c4ccccc4)c3ncn12` gave SF1 activator inactive, Candida biofilm inactive, Mac1 fbg enh inactive, RORa activator 83 and MT1-MMP txn act inactive.
C=CCOc1ccc(/C=C/C(C)=N\O)cc1 was read as SF1 activator inactive, Candida biofilm inactive, CD11b adhes inh inactive, Mac1 fbg enh inactive, RORa activator 86 and MT1-MMP txn act inactive.
`Cc1ccccc1Nc1nn2c(=O)c3ccccc3nc2s1` gave SF1 activator 72.9, Candida biofilm inactive, CD11b adhes inh inactive, Mac1 fbg enh inactive, RORa activator inactive and MT1-MMP txn act inactive.
`CCC1=C(OC(=O)N(CC)CC)N2C(=O)OC(=NCC3CC3)[C@]2(Cc2ccccc2)[C@H]2C1=CC[C@H]1C(=O)NC(=O)[C@H]12` gave MT1-MMP txn act inactive.
Cc1ccccc1OCc1nc2c3cnn(C)c3ncn2n1 was read as SF1 activator inactive, Candida biofilm inactive, CD11b adhes inh inactive, Mac1 fbg enh inactive, RORa activator 50 and MT1-MMP txn act inactive.
`Cc1ccc(NC(=O)Nc2cccs2)cc1` gave SF1 activator inactive, Candida biofilm inactive, CD11b adhes inh inactive, Mac1 fbg enh inactive, RORa activator 54 and MT1-MMP txn act inactive.
`CCOC(=O)Cc1nnc2c(Nc3ccc(C)cc3)nc3nonc3n12` gave SF1 activator inactive, Candida biofilm inactive, CD11b adhes inh inactive, Mac1 fbg enh inactive, RORa activator inactive and MT1-MMP txn act inactive.
